The results in this text go back to ChEMBL document CHEMBL4014343 (J Med Chem, 2017).

One series relates to MCF7. In words: Antiproliferative activity against human MCF7 cells after 3 days by SRB assay. Particulars: Homo sapiens, MCF7, 72 h. In kind it is functional, cell-based.
Series [1] is described as follows: Solubility of the compound in water by spectrophotometric method. In kind it is physicochemical. Put shortly: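 Ethanol standard solutions define absorbance maxima; aqueous solubility then quantified spectrophotometrically at that maximum by calibration.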
A short description of series [2]: Antiproliferative activity against human LXFL 529L cells after 3 days by SRB assay. The series is classed as functional, cell-based.
The target of series [3] is Cyclin-dependent kinase 2/cyclin E1 (Homo sapiens, UniProt P24941). The experiment in a line: Inhibition of full length human C-terminal His6-tagged CDK2/N-terminal GST-tagged CyclinE expressed in baculovirus infected sf21 cells after 10 mins in presence of [gamma32P]ATP by beta counting method.
Series [4] addresses Cyclin-dependent kinase 1/cyclin B1 (Homo sapiens, UniProt P06493). In words: Inhibition of full length human C-terminal His6-tagged CDK1/N-terminal GST-tagged CyclinB expressed in baculovirus infected sf21 cells after 10 mins in presence of [gamma32P]ATP by beta counting method. The series is classed as cell-based.
The next series addresses CDK2/Cyclin A2 (Homo sapiens, UniProt P24941). The experiment in a line: Inhibition of full length human C-terminal His6-tagged CDK2/N-terminal GST-tagged CyclinA expressed in baculovirus infected sf21 cells after 10 mins in presence of [gamma32P]ATP by beta counting method.
The target in the next series is CDK6/cyclin D3 (Homo sapiens, UniProt Q00534). The experiment in a line: Inhibition of full length human N-terminal His6-tagged CDK6/N-terminal GST-tagged CyclinD3 expressed in sf21 cells after 10 mins in presence of [gamma32P]ATP by beta counting method.
Sequence of CDK6/cyclin D3 (P30281 whole entry): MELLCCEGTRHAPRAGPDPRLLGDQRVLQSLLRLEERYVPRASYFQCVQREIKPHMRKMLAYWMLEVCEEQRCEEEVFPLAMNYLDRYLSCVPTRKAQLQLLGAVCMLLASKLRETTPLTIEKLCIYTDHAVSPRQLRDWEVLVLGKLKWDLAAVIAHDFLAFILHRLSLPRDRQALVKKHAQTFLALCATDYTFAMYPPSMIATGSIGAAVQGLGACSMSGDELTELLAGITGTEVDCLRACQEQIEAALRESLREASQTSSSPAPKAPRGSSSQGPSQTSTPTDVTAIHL
Sequence of CDK6/cyclin D3 (Q00534 whole entry): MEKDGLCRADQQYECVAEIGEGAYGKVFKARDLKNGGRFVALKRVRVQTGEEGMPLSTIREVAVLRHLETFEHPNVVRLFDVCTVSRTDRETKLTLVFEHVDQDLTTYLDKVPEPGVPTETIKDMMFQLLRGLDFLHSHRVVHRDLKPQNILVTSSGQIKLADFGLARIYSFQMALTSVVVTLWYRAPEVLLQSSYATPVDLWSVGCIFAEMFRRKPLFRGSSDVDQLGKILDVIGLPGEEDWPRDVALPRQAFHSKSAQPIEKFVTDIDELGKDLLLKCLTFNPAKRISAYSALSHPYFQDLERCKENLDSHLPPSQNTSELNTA
In series [5] the target is Glycogen synthase kinase-3 beta (Homo sapiens, UniProt P49841). In words: Inhibition of recombinant GSK3beta (unknown origin) after 10 mins in presence of [gamma32P]ATP by beta counting method. The method in brief:
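Recombinant kinase with 0.4 μCi [γ-32P]ATP per vial, 10 min at 30 °C; spotted on P81 paper, washed in 0.75% phosphoric acid, counted by β-scintillation. IC50 by linear regression versus solvent control; duplicates, ≥3 independent experiments.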

Values after ≈ are worked out from the molar mass of the structure shown.

Sequence of Cyclin-dependent kinase 1/cyclin B1 (P06493 whole entry): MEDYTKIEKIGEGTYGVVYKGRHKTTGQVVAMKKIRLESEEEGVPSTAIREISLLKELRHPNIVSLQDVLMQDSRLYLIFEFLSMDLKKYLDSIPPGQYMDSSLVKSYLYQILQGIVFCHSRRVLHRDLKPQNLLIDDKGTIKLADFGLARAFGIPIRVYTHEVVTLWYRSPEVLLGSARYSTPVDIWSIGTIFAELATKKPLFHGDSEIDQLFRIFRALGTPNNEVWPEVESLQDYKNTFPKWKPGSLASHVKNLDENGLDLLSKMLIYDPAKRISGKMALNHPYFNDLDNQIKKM
Sequence of Cyclin-dependent kinase 1/cyclin B1 (P14635 whole entry, further chain): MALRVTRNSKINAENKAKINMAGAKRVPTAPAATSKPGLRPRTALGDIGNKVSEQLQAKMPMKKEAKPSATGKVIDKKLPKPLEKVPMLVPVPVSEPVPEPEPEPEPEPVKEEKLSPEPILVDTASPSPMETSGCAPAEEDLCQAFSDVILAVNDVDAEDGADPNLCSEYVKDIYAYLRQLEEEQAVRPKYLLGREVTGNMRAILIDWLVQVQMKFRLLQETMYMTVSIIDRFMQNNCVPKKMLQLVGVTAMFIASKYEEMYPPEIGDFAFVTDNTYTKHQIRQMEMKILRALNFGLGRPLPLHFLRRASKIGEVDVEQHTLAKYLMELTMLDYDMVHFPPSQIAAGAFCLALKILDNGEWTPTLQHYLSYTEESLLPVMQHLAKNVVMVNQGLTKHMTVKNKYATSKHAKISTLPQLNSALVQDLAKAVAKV
Sequence of Glycogen synthase kinase-3 beta (P49841 whole entry): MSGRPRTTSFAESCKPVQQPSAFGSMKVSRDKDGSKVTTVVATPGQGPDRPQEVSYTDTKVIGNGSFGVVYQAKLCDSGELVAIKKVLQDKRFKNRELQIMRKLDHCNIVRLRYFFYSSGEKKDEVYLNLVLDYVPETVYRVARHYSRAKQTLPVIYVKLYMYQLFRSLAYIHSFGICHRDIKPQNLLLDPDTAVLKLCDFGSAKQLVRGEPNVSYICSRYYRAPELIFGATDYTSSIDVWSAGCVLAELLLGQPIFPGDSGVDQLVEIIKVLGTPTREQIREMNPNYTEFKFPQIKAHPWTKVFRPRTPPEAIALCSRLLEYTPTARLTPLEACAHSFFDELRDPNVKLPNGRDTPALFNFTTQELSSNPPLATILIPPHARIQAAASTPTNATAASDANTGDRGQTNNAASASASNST

In the series with MCF7, `CN(C)CCNC(=O)c1ccc2c(c1)C(=O)/C(=C1/C(=O)Nc3ccccc31)N2` came in with an IC50 of 5430 nM. The solubility in series [1] stood at 16.1 µg/mL (≈ 42.8 µM).
`CC(C)C[C@H](NC(=O)[C@H](Cc1ccccc1)NC(=O)c1cnccn1)B(O)O` [BORTEZOMIB] had an IC50 in the series with MCF7 of 25 nM.
The molecule `O=C1Nc2ccccc2/C1=C1/Nc2ccc([N+](=O)[O-])cc2C1=O` registered a solubility in series [1] of less than 0.1 µg/mL.
As to `CN1CCN(CCO/N=C2/C(=C3/C(=O)Nc4ccccc43)Nc3ccccc32)CC1`, the figures for the IC50 (with MCF7; in series [2] (lxfl 529l)) were 800 nM and 860 nM, respectively. In series [1], this molecule had a solubility of 2 µg/mL (≈ 4.96 µM).
On to `CN1CCN(C(=O)c2ccc3c(c2)C(=O)/C(=C2/C(=O)Nc4ccccc42)N3)CC1`, for which the IC50 in the series on MCF7 was 17900 nM. Moreover, the concentration in solution in series [1] (solubility) was 23.9 µg/mL (≈ 61.5 µM).
Turning to `O=C1Nc2ccccc2/C1=C1/Nc2ccccc2/C1=N\OCCCC(O)CO` (stereo not drawn), it took 560 nM to reach half-maximal inhibition in series [2] (Homo sapiens, LXFL 529L, 72 h) (IC50). The molecule further showed a solubility in series [1] of 2 µg/mL (≈ 5.27 µM).
`O=C1Nc2ccccc2/C1=C1/Nc2ccc(C(=O)O)cc2C1=O`: in series [1], the solubility was 278 µg/mL (≈ 908 µM).
As for `COc1ccc2c(c1)/C(=C1/Nc3ccccc3/C1=N\OCC(O)CO)C(=O)N2` (stereo not drawn), the half-inhibitory concentration (IC50) came to 300 nM in the series with MCF7; 530 nM in series [2] (Homo sapiens, LXFL 529L, 72 h); 43 nM in series [3]. In series [1], the concentration in solution (solubility) was 50 µg/mL (≈ 131 µM).
For `O=C1Nc2ccccc2/C1=C1/Nc2ccc(O)cc2/C1=N\O`, the IC50 with MCF7 worked out at 3600 nM. The solubility in series [1] came to 2.7 µg/mL (≈ 9.21 µM).
As to `CCO/N=C1/C(=C2/C(=O)Nc3ccccc32)Nc2ccccc21`, in series [2] (Homo sapiens, LXFL 529L, 72 h), the IC50 was determined as 7600 nM.
For the molecule `Cc1ccc2c(c1)/C(=C1/Nc3ccccc3/C1=N\OCCO[C@@H]1O[C@H](CO)[C@@H](O)[C@H](O)[C@H]1O)C(=O)N2`, the IC50 in the series on MCF7 is 1500 nM; in series [2] (Homo sapiens, LXFL 529L, 72 h), 2000 nM; in series [4], more than 10000 nM; on CDK2/Cyclin A2, 9300 nM; in series [3], 920 nM; at CDK6/cyclin D3 it was 1650 nM. Moreover, the IC50 in series [5] worked out at 290 nM. In series [1], this molecule displayed a solubility of 2 µg/mL (≈ 4.02 µM).
In turn, `Nc1ccc2c(c1)C(=O)/C(=C1/C(=O)Nc3ccccc31)N2` displayed an IC50 with MCF7 of 7600 nM.
Take `O=C1Nc2ccccc2/C1=C1/Nc2ccccc2/C1=N\OCCC(O)CO` (stereo not drawn): the IC50 in series [2] (Homo sapiens, LXFL 529L, 72 h) stood at 650 nM; in series [3], 230 nM. Also, the solubility in series [1] stood at 3 µg/mL (≈ 8.21 µM).
For the molecule `COc1ccc2c(c1)C(=O)/C(=C1/C(=O)Nc3ccc(OC)cc31)N2`, half-maximal inhibition in the series on MCF7 (IC50) was put at 6000 nM.
For `O=C1Nc2ccccc2/C1=C1/Nc2ccc(C(=O)O)cc2/C1=N\O`, in series [1], the solubility is less than 1 µg/mL.
Regarding `COc1ccc2c(c1)/C(=C1/Nc3ccccc3/C1=N\OCCN1CCN(C)CC1)C(=O)N2`, in series [2] (Homo sapiens, LXFL 529L, 72 h), the IC50 came to 1200 nM. Also, the solubility in series [1] stood at 400 µg/mL (≈ 923 µM).
In the case of `CN(C)c1ccc(NCCO/N=C2/C(=C3/C(=O)Nc4ccccc43)Nc3ccccc32)cc1`, half-maximal inhibition in series [2] (Homo sapiens, LXFL 529L, 72 h) (IC50) required 5100 nM. The same molecule came in with a solubility in series [1] of 1.4 µg/mL (≈ 3.19 µM).
Molecule `COc1ccc2c(c1)/C(=C1/Nc3ccccc3/C1=N\OCCN1CCN(C)CC1)C(=O)N2.Cl` yielded an IC50 in the series with MCF7 of 890 nM. Besides, the solubility in series [1] was more than 25000 µg/mL.
Take `COc1ccc2c(c1)/C(=C1/Nc3ccccc3/C1=N\O)C(=O)N2`: the IC50 in series [4] was 910 nM; on CDK2/Cyclin A2, 210 nM; in series [3], 54 nM; on CDK6/cyclin D3, 160 nM; in series [5], 90 nM.
In turn, `CN1CCN(c2ccc(NC(=O)c3ccc4c(c3)C(=O)/C(=C3/C(=O)Nc5ccccc53)N4)cc2)CC1` displayed an IC50 in the series on MCF7 of 10000 nM. In series [1], this molecule came in with a solubility of 4.2 µg/mL (≈ 8.76 µM).
In the same order, the values of `O=C1Nc2ccccc2/C1=C1/Nc2ccc(O)cc2C1=O` are 10700 nM and 7.3 µg/mL (≈ 26.2 µM).
Molecule `O=C1Nc2ccccc2/C1=C1/Nc2ccccc2/C1=N\OCCCCO` showed an IC50 in series [2] (Homo sapiens, LXFL 529L, 72 h) of 2600 nM. Besides, the solubility in series [1] was found to be 0.1 µg/mL (≈ 0.286 µM).
In the same order, the values of `O=C1Nc2ccc(O)cc2/C1=C1/Nc2ccccc2/C1=N\OCCO[C@@H]1O[C@H](CO)[C@@H](O)[C@H](O)[C@H]1O` are 1200 nM and 5 µg/mL (≈ 10 µM).
Consider `O=C1Nc2ccc(C(=O)O)cc2/C1=C1/Nc2ccc(C(=O)O)cc2C1=O`, for which, in the series on MCF7, the IC50 is more than 100000 nM. Moreover, in series [1], the concentration in solution (solubility) was 0.6 µg/mL (≈ 1.71 µM).
On to `COc1ccc2c(c1)/C(=C1\Nc3ccccc3\C1=N/OCCO[C@@H]1O[C@H](CO)[C@@H](O)[C@H](O)[C@H]1O)C(=O)N2`, for which the IC50 in the series on MCF7 is 700 nM; in series [2] (Homo sapiens, LXFL 529L, 72 h), 1100 nM; in series [4], 5580 nM; on CDK2/Cyclin A2, 840 nM; in series [3], 90 nM; at CDK6/cyclin D3, 410 nM. Also, in series [5], the IC50 came to 100 nM. In series [1], the concentration in solution (solubility) was 50 µg/mL (≈ 97.4 µM).
Regarding `O=C1Nc2ccccc2/C1=C1/Nc2ccccc2/C1=N\OCCO[C@@H]1O[C@H](CO)[C@@H](O)[C@H](O)[C@H]1O`, the solubility in series [1] came to 30 µg/mL (≈ 62.1 µM). The IC50 in series [4] was more than 10000 nM; at CDK2/Cyclin A2, not below 10000 nM; in series [3] it was 1700 nM; on CDK6/cyclin D3 it was 1350 nM; in series [5], 810 nM.
